Measurements published in paper PMC10256642 (Clinical Pharmacokinetics, 2023).
“Also recorded” adds a separate entry of the source. Read-outs that look alike come from different tables or passages of the source.

Experiments:
[1] = 5–300 µg dose range; previously demonstrated, no reference given; cited from earlier work
[2] = Immunogenicity: antidrug antibodies; assay type: in vivo, human; conditions: 100 µg s.c. single dose; baseline, 7 and 28 days after treatment
Outline: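 Open-label single subcutaneous dose of test compound (100 µg, lower abdomen, fasted) in adults with normal or impaired renal function. Antidrug antibody titers were measured at baseline, 7 and 28 days post-dose, or at early discontinuation. Cross-reactivity to GLP-1 and glucagon was also recorded. Treatment-emergent incidence is treatment-induced plus treatment-boosted ADA. Analysed in all treated participants with ADA readings.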

[3] = cited from earlier work
[4] = assay type: in vivo, human; conditions: 100 µg s.c. single dose
Outline: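 Adults aged 18–85 (BMI 17–40 kg/m2) were grouped by Cockcroft–Gault CrCl and given a single subcutaneous 100 µg dose of test compound. Fasting ran from ≥8 h before to 4 h after dosing, with no fluids 1 h before to 2 h after. Adverse events, vitals, ECG, telemetry and laboratory tests were monitored inpatient for 72 h, then outpatient at days 7±1 and 28±2. TEAEs were coded by MedDRA 21.0, counting each once at highest severity.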

[5] = in vitro studies; cited from earlier work
[6] = severe renally impaired and ESRD subjects; cited from earlier work

Compound	PK profile (dose and time dependence) [1]	Antidrug antibody (ADA) results [2]	Urine albumin-to-creatinine ratio vs placebo ([3]; 32-day treatment with cotadutide 50–300 µg, T2D and stage 3 CKD with micro- and macroalbuminuria)	Participants with a serious TEAE deemed related to cotadutide ([3]; once-daily cotadutide titrated to 50–300 µg for 32 days, moderate renal impairment and T2D, 1 of 21 participants) [%]	Incidence of headache ([4]; 10 of 37 individuals) [%]	Incidence of nausea ([4]; 12 of 37 individuals) [%]	Incidence of vomiting ([4]; 13 of 37 individuals) [%]	Severity of TEAEs ([4]; all groups)	Incidence of TEAE ([4]; all patients, 22 of 37) [%]	Incidence of TEAE ([4]; lower moderate renal impairment group, 8 of 11 patients) [%]	Incidence of nausea ([4]; normal renal function group) [%]	Incidence of vomiting ([4]; normal renal function group) [%]	Incidence of nausea, range ([4]; renal impairment groups)	Incidence of vomiting, range ([4]; renal impairment groups)	Deaths or other serious TEAEs ([4]; study period)	Incidence of TEAE ([4]; upper moderate renal impairment group, 3 of 7 patients) [%]	Primary cleavage sites (metabolized specifically in the kidney) [5]	Tolerability and PK in severe renal impairment and ESRD [6]
CCCCCCCCCCCCCCCC(=O)N[C@@H](CCC(=O)NCCCC[C@H](NC(=O)[C@H](CC(=O)O)NC(=O)[C@H](CO)NC(=O)[C@@H](NC(=O)[C@H](Cc1ccccc1)NC(=O)[C@@H](NC(=O)CNC(=O)[C@H](CCC(N)=O)NC(=O)[C@H](CO)NC(=O)[C@@H](N)Cc1c[nH]cn1)[C@@H](C)O)[C@@H](C)O)C(=O)N[C@@H](CO)C(=O)N[C@@H](CCC(=O)O)C(=O)N[C@@H](Cc1ccc(O)cc1)C(=O)N[C@@H](CC(C)C)C(=O)N[C@@H](CC(=O)O)C(=O)N[C@@H](CO)C(=O)N[C@@H](CCC(=O)O)C(=O)N[C@@H](CCCNC(=N)N)C(=O)N[C@@H](C)C(=O)N[C@@H](CCCNC(=N)N)C(=O)N[C@@H](CC(=O)O)C(=O)N[C@@H](Cc1ccccc1)C(=O)N[C@H](C(=O)N[C@@H](C)C(=O)N[C@@H](Cc1c[nH]c2ccccc12)C(=O)N[C@@H](CC(C)C)C(=O)N[C@@H](CCC(=O)O)C(=O)N[C@@H](C)C(=O)NCC(=O)NCC(=O)O)C(C)C)C(=O)O [cotadutide]	linear and time-independent PK profile	No positive antidrug antibody results; also recorded: No confirmed positive ADA results	reduced urine albumin-to-creatinine ratio	4.8	27.0	32.4	35.1	mostly mild to moderate in severity	59.5	72.7	38	38	29–38%	18–50%	no deaths or other serious TEAEs	42.9		
exenatide: GLP-1 receptor agonist exenatide (exendin-4)																	after amino acids (AA)-21 and -22	poor tolerability and significant changes in PK
